Data taken from ChEMBL document CHEMBL2062417, “Biotinylated quercetin as an intrinsic photoaffinity proteomics probe for the identification of quercetin target proteins” (Bioorg Med Chem, 2011).
The source made the active and inactive calls. The calls are words filed in the database; no cut-off is given here.

Tests used:
[1] = biological target: Calcium/calmodulin-dependent protein kinase type II subunit beta (Homo sapiens, UniProt Q13554); experiment: Inhibition of CAMK2 using autocamtide-2 as substrate after 30 mins by PKLight assay
Chain of Calcium/calmodulin-dependent protein kinase type II subunit beta (Q13554 whole entry): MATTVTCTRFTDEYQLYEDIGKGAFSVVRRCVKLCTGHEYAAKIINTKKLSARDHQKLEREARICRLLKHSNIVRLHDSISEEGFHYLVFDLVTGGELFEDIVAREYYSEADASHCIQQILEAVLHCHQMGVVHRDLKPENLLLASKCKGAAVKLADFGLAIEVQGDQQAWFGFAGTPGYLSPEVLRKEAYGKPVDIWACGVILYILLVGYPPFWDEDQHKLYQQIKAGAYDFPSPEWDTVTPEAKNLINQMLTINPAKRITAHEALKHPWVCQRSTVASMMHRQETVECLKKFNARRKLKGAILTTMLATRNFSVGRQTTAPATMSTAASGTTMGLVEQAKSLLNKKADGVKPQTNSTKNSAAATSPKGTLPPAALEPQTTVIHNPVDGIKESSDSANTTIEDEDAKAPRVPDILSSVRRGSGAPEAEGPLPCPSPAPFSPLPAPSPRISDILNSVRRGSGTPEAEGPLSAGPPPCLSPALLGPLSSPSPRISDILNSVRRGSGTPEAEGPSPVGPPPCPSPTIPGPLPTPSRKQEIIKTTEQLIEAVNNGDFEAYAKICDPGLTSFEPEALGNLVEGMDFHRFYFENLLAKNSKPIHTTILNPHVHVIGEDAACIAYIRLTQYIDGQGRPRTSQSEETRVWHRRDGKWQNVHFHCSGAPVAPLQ

[2] = test system: Jurkat; experiment: Inhibition of heat shock-induced HSP70 expression in human Jurkat cells at 145 uM treated 2 hrs before beat shock challenge measured after 8 hrs by Western blotting; type: functional, cell-based
Summary of the method: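 Jurkat cells (low basal HSP70) got 145 μM compound or DMSO vehicle for 2 h, then a 30 min 43 °C heat shock and 8 h recovery at 37 °C. HSP70 and actin were read by Western blot. Controls were unheated cells and heated cells with no additive.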

O=c1c(O)c(-c2ccc(O)c(O)c2)oc2cc(O)cc(O)c12 [QUERCETIN]
IC50 [1]: 3 µM | inhibition [2]: Active
